Source: PubChem BioAssay (several laboratories)
Only some compounds are listed: those with a hit (about 1.8% of all), similar ones and a draw of the others.
PG9 Ab binder: binds the HIV-1 gp120 antibody PG9 | TR-FRET gp120-PG9 antibody binding | inhibition, % at 6.7 µM | 360,000 compounds, 0.43% hits | AID 624416; in the data active means inhibition above about 8.5%
Tb MetRS inh: Trypanosoma brucei MetRS inhibition. purified T. brucei MetRS, ATP depletion, Kinase-Glo luminescence. inhibition, % at 11.9 µM. 360,000 compounds, 0.4% hits;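 active means inhibition above a per-plate cutoff of the control wells' mean inhibition plus 3 SD, cut at about 5.5% in these data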
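Dosing: 11.9 µM single point; system: parasite MetRS enzyme; technique: luminescence of leftover ATP; times: 15 min enzyme-compound preincubation, 2 h reaction, 10 min detection, 25 °C; replicates: each compound tested once; read-out basis: percent inhibition relative to median high and low control wells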
NR1D1 modulator: Rev-erb alpha (human) modulation; AID 1259318; P20393; 370,000 compounds, 0.79% hits; Rev-erbα–FITC-DNA binding, fluorescence polarization, 90 min; activity, % at 10 µM;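 active means activity above about 14%, limit read from the data; passing the limit was not always enough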
Target sequence (P20393 whole entry, looked up): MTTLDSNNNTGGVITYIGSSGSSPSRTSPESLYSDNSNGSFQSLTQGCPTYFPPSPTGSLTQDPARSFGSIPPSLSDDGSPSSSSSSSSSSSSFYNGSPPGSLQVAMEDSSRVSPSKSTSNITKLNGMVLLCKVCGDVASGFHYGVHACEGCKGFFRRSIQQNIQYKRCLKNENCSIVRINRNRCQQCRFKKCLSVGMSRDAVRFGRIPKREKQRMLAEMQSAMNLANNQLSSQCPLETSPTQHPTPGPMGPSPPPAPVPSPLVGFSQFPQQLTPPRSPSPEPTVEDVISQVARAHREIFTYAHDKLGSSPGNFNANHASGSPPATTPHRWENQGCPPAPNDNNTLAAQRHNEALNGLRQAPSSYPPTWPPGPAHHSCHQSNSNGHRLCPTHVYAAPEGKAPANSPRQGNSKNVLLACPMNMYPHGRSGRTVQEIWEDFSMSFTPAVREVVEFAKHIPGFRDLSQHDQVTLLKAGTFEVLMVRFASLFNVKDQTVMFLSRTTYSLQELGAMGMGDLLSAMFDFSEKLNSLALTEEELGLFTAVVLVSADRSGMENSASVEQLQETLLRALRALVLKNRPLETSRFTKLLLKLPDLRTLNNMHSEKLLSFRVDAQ
Rin1-Abl PPI inh: human Rin1-Abl interaction inhibition; TR-FRET Rin1/Abl binding, biochemical; P00519+Q13671; 360,000 compounds, 0.4% hits; inhibition, % at 7.35 µM; in the data active means inhibition above about 5%, passing the limit was not always enough
Rev-erbA confirm: confirmation of modulators of human Rev-erb alpha DNA binding | activation, % at 25 µM | Rev-erb alpha FITC-DNA binding, fluorescence polarization, 90 min | shares compounds with NR1D1 modulator | 3,000 compounds, 61% hits;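 active means activation at or above a set limit, or at least 3 SD above the negative control mean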
RORg DNA counter: RORgamma DNA-binding activity, dose-response counter-screen; IC50, µM; purified RORgamma protein-FITC-DNA binding, fluorescence polarization; shares compounds with NR1D1 modulator; 910 compounds, 8% hits;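 active means Compounds whose fitted half-maximal concentration for disrupting protein-DNA binding is below 10 micromolar; the record names Rev-erb in its text, so the target is in doubt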
Large screens that a line does not name were inactive (follow-up assays come after a bar, where shown).

CCOc1ccc(C(=O)/C=C/Nc2ccc(S(=O)(=O)Nc3cc(C)nc(C)n3)cc2)cc1	NR1D1 modulator 20 (no result: Tb MetRS inh, Rin1-Abl PPI inh) | Rev-erbA confirm inactive
Cc1ccc2c(n1)sc1c(-c3ccccc3)c(C#N)c(N)nc12	NR1D1 modulator 49 | Rev-erbA confirm 38 | RORg DNA counter inactive
COC(=O)c1cc2c(c3c4cc(C)ccc4n(S(=O)(=O)c4ccc(C)cc4)c13)C(=O)N(Cc1ccccc1)C2	none (no result: Tb MetRS inh, Rin1-Abl PPI inh)
COc1ccc2nc(C)cc(SCC(=O)Nc3c(C)cc(C)cc3C)c2c1	NR1D1 modulator 412.4 | Rev-erbA confirm 19.1
Cc1ccc2[nH]c(=O)c(N3CCOCC3)c(-c3ccccc3)c2c1	NR1D1 modulator 28.4 | Rev-erbA confirm inactive
Cc1nc(NCCc2ccc(Cl)cc2)c2nnn(Cc3ccccc3)c2n1	NR1D1 modulator 40.0 | Rev-erbA confirm 35.1 | RORg DNA counter inactive
O=C(COc1ccc([N+](=O)[O-])cc1)Nc1cccc2nsnc12	NR1D1 modulator 24 | Rev-erbA confirm 22
COc1ccc(C#Cc2ccc(C3=CC(=O)CC(C)(C)C3=O)cc2)cc1	NR1D1 modulator 153.0 | Rev-erbA confirm 50.8 | RORg DNA counter inactive
O=C(CSc1nc2ccccc2nc1N1CCCC1)N1CCN(C(c2ccccc2)c2ccccc2)CC1	none (no result: PG9 Ab binder, Tb MetRS inh, Rin1-Abl PPI inh)
N#CCCn1c(-c2nonc2NC(=O)c2ccccc2Cl)nc2ccccc21	NR1D1 modulator 77 | Rev-erbA confirm 22
COc1nc(-c2ccccc2)ccc1-c1noc(-c2cccs2)n1	NR1D1 modulator 59.0 | Rev-erbA confirm 40.2 | RORg DNA counter inactive
CC(=O)c1cc2c(cc1N/C(=N/S(=O)(=O)c1ccc(Br)cc1)c1ccccc1)OCO2	NR1D1 modulator 96.8 | Rev-erbA confirm inactive
COc1ccc(-c2ccc(-c3noc(-c4ccccc4)n3)c(OC)n2)cc1	NR1D1 modulator 21.9 | Rev-erbA confirm 18.0
CCOC(=O)c1ccccc1NC(=O)c1cn(-c2ccc(C)c(C)c2)c(=O)c2ccccc12	none
O=C(NCc1ccccc1)C(c1ccc(C(F)(F)F)cc1)n1c(=O)c(-c2ccco2)nc2ccccc21 (configuration not stated)	none (no result: Rin1-Abl PPI inh)
CC(OC(=O)/C=C/c1ccco1)C(=O)NC1CCCCC1 (configuration not stated)	none
CC(C)(C#N)Cc1cc(CC(C)(C)C#N)cc(C(C)(C)C)c1	NR1D1 modulator 22 | Rev-erbA confirm 43 | RORg DNA counter inactive
COc1ccc(-c2cc(C(=O)NN=Cc3ccc(O)c(OC)c3)[nH]n2)cc1	none (no result: PG9 Ab binder, Tb MetRS inh, Rin1-Abl PPI inh)
COc1ccc2c(C)cc(SCC(=O)Nc3ccc(Cl)cn3)nc2c1	NR1D1 modulator 55.2 | Rev-erbA confirm inactive
Cc1cnn(-c2ccc3nnc(-c4ccc(Cl)cc4)n3n2)c1	NR1D1 modulator 21.7 | Rev-erbA confirm 27.2
COc1cc2c3nnc(-c4ccc(F)cc4)c-3cn(Cc3ccccc3F)c2cc1OC	NR1D1 modulator 21 | Rev-erbA confirm 39 | RORg DNA counter inactive
COc1ccc(-c2c(C)c3ccc(O)cc3oc2=O)cc1OC	none
C=CCn1c(COc2ccc(Cl)cc2)nnc1SCC(=O)c1c(N)n(C)c(=O)n(C)c1=O	NR1D1 modulator 23.7 | Rev-erbA confirm inactive
Cc1ccc(C(=O)NNCC(=O)Nc2ccc(Cl)cc2F)cc1	NR1D1 modulator 18.2 | Rev-erbA confirm inactive
COc1ccc(Cn2ccc3ccc(-c4ccc5ccn(C(=O)c6ccccc6C)c5c4)cc32)cc1	none (no result: PG9 Ab binder, Tb MetRS inh, Rin1-Abl PPI inh)
CCN1CCN(S(=O)(=O)c2c(C)cc(C)cc2C)CC1	none
O=C(C[C@H]1C(=O)N(CCc2ccccc2)C[C@@H]1Cc1ccccc1)Nc1ccc(Br)cc1	none
COc1cc(NS(=O)(=O)c2ccc(N/C=C\C(=O)c3ccc(C)cc3)cc2)nc(OC)n1	none
CCOC(=O)c1nn(-c2ccc(C)cc2)c(=O)cc1OCC(=O)Nc1ccc(OC)cc1	none
O=C(COc1ccc(Cl)cc1Cl)NCc1ccco1	none
COc1cc(/C=C(\C#N)c2nc3ccccc3[nH]2)cc(OC)c1O	NR1D1 modulator 31 | Rev-erbA confirm 46 | RORg DNA counter inactive
O=c1[nH]c2ccccc2nc1/C=C(\O)c1cccs1	NR1D1 modulator 43.1 | Rev-erbA confirm 21.8
O=C(NCCN1CCOCC1)c1cccs1	none
COC(=O)c1c(C(=O)c2ccc(Br)cc2)n(C)c2ccccc12	NR1D1 modulator 18 | Rev-erbA confirm 21
COc1ccc(-n2nc(C(=O)NCC(=O)Nc3ccccn3)c3ccccc3c2=O)cc1Cl	NR1D1 modulator 65.5 | Rev-erbA confirm 44.6 | RORg DNA counter inactive
O=C(OCCN1C(=O)c2cccc3c(N4CCOCC4)ccc(c23)C1=O)c1ccc(Cl)cc1	NR1D1 modulator 79 | Rev-erbA confirm 119 | RORg DNA counter inactive
COc1ccc(OCCSc2nc(-c3ccccc3)cc(=O)[nH]2)cc1	none
COCCN(C(=O)COc1ccc(Cl)cc1)c1nnc(-c2cccnc2)s1	NR1D1 modulator 24 | Rev-erbA confirm inactive
N#C/C(=C/C1=C(N2CCOCC2)C(=C/c2ccccc2)/CC1)C(=O)Nc1ccccc1F	NR1D1 modulator 19 | Rev-erbA confirm 18
N#Cc1c2n(c3c(=O)n(CC(=O)c4ccc(Br)cc4)cnc13)CCCC2	none
CCOC(=O)Nc1nnc(-c2cccc(OC)c2)s1	none
CCCCN(C(=O)c1ccc(-c2ccc(Cl)cc2)o1)c1c(N)n(CC(C)C)c(=O)[nH]c1=O	NR1D1 modulator 18.1 | Rev-erbA confirm inactive
O=C(CC1CCCC1)N1CC[C@H]2[C@H](CCCN2Cc2cc(F)cc(F)c2)C1	none (no result: PG9 Ab binder, Tb MetRS inh, Rin1-Abl PPI inh)
Clc1ccc(-c2ccnc(Oc3cc(Cl)ccc3Cl)n2)cc1	NR1D1 modulator 35 | Rev-erbA confirm 39 | RORg DNA counter inactive
CCc1ccc2nc(NC(=O)C3CCN(c4ncnc5sc(C)c(C)c45)CC3)sc2c1	NR1D1 modulator 21 | Rev-erbA confirm 19
CC1CCN(CC(=O)Nc2nn(-c3ccccc3)nc2C(N)=O)CC1	none
O=C(NCCc1ccccc1)OCc1cn(Cc2ccc(F)cc2F)nn1	none (no result: PG9 Ab binder, Tb MetRS inh, Rin1-Abl PPI inh)
COc1ccc(-n2nnnc2C(c2cc3ccccc3o2)N2CCN(C/C=C/c3ccccc3)CC2)cc1 (configuration not stated)	none
Cc1ccc(-c2nnc(N3CCN(C(=O)CN4C(=O)c5ccccc5C4=O)CC3)c3ccccc23)cc1	NR1D1 modulator 25.1 | Rev-erbA confirm inactive
CC[C@@H](NC(=O)[C@@H](Cc1ccccc1)NC(=O)CC[C@H]1O[C@@H](n2ccc(=O)[nH]c2=O)[C@H](O)[C@@H]1O)c1ccccc1	none
COc1ccc(C(=O)NCCNc2nc3cc(C)cc(C)c3cc2C#N)nc1	NR1D1 modulator 23 (no result: Rin1-Abl PPI inh) | Rev-erbA confirm 45 | RORg DNA counter inactive
